# Published values of several laboratories.
# Target: Phosphatidylinositol 4-phosphate 3-kinase C2 domain-containing subunit beta (PIK3C2B, Homo sapiens, UniProt O00750)
Structure (SMILES),observed,mode,method,concentration,quantity,result
CC#CC(=O)N1CCC[C@H]1c1nc(-c2ccc(C(=O)Nc3ccccn3)cc2)c2c(N)nccn12,enzyme activity,inhibitor,,1 µM,inhibition,0%
N#Cc1ccc(NC(=O)Nc2ccccc2)cc1,cell-free assay,,competition with immobilised ligand,25 µM,remaining binding,79%
C=CC(=O)N1CCC([C@@H]2CCNc3c(C(N)=O)c(-c4ccc(Oc5ccccc5)cc4)nn32)CC1,enzyme activity,inhibitor,,1 µM,inhibition,0%
C#Cc1cnc(Nc2ccnc(CO)c2)nc1Nc1ccccc1S(C)(=O)=NC#N (centres unmarked),cell-free assay,,,1 µM,remaining signal,100%
CN1CCN(C(=O)c2ccc(NC(=O)Nc3ccc(N(C)c4ccnc(Nc5ccc(CS(C)(=O)=O)cc5)n4)cc3)cc2)CC1,binding,,,1 µM,remaining binding,100%
CCCCC(=O)Nc1ccc(-c2ccc3ncn(CCC)c(=O)c3c2)cn1,binding,,competition with immobilised ligand,0.5 µM,remaining binding,100%
C[C@H]1CC[C@H](n2c3cnccc3c3cnc(Nc4ccc5c(n4)CCN(C(=O)CO)C5)nc32)CC1,cell-free assay,,,1 µM,remaining signal,100%
C1=C/COCc2cc(ccc2OCCN2CCCC2)Nc2nccc(n2)-c2cccc(c2)COC/1,binding,,,0.1 µM,remaining binding,87%
